The test system of series [1] is LPS-activated RAW264.7 macrophages. The experiment in a line: IL-6 release. It counts as cell-based, mouse. The following applies: LPS 500 ng/ml, 48 h.
Series [2] shares this test system. The experiment in a line: TNF-α release. It counts as cell-based, mouse. The following applies: LPS 500 ng/ml, 48 h; for effect of co-incubation with RID-B on TNF-α levels: ligand with RID-B.
For series [3] the test system is unchanged. The series can be described thus: Nitric oxide production. Format: cell-based, mouse. The following applies: for effect of co-incubation on NO reduction by RID-B: ligand 5 μM with RID-B 1 μM.
Series [4] concerns RAW264.7 mouse macrophage cells. The experiment in a line: Cell viability. Format: cell-based. The following applies: for effect of co-incubation on RID-B cytotoxicity: with RID-B 10 μM, LPS 500 ng/ml.
In series [5] the test system is primary bone marrow macrophages. The experiment in a line: Osteoclast differentiation with TRAP staining. Format: cell-based, mouse. The following applies: for effect on osteoclast development, ligand alone: receptor-saturating concentration, without RID-B; for effect of co-incubation on anti-osteoclastogenic effect of RID-B: with RID-B 300 nM; for number of osteoclasts: N = 4.

The target of series [6] is T1, human CB2 receptors (Homo sapiens, UniProt P34972). The series can be described thus: [35S]GTPγS binding. Format: biochemical. A general note: GTPγS is a poorly hydrolysed GTP analogue; its binding reports G protein activation.
T1 sequence (P34972 whole entry): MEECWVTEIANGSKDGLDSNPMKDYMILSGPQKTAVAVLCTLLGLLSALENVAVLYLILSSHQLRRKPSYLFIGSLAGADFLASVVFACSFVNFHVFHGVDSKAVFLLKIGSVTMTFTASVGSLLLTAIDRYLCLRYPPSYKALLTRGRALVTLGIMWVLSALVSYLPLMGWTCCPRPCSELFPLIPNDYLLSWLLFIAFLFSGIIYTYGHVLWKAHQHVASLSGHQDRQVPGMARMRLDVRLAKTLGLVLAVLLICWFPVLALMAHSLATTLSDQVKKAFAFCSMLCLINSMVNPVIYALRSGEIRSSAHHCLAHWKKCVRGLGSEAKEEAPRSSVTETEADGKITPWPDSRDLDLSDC
Series [7] deals with CHO cells devoid of CB2 receptors. The series can be described thus: G-protein activity in CHO cells devoid of CB2 receptors. It counts as biochemical, Chinese hamster. The following applies: data not shown.
In series [8] the target is T1, human CB2 receptors. The series can be described thus: Forskolin-stimulated adenylyl cyclase activity in CHO-hCB2 cells. It counts as cell-based.
Series [9] has as its system CHO cells not expressing cannabinoid receptors. The series can be described thus: Intracellular cAMP in CHO cells not expressing cannabinoid receptors. Format: cell-based, Chinese hamster. The following applies: data not shown.
The target of series [10] is human CB1 receptors (Homo sapiens, UniProt P21554). The series can be described thus: Competition receptor binding vs [3H]CP-55,940, CHO-hCB1 membranes. The following applies: RID-B 1 μM; radioligand 0.2 nM; initial binding screen, data not shown.
Chain of human CB1 receptors (P21554 whole entry): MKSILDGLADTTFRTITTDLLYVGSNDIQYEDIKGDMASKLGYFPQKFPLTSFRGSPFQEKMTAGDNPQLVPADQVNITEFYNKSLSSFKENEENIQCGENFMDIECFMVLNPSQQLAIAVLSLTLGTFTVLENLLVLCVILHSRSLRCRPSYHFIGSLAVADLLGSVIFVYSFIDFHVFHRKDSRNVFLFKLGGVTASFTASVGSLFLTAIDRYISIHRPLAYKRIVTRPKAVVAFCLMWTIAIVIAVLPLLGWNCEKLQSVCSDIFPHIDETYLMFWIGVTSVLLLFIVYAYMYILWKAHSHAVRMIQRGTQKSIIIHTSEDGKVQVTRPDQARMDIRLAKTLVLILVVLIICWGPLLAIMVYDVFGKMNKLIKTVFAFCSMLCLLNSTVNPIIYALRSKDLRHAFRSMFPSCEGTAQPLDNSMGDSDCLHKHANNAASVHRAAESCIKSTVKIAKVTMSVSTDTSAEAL
For series [11], the system named is LPS-activated RAW264.7 macrophages. The experiment in a line: IL-1α release. It counts as cell-based, mouse. The following applies: RID-B 1 μM; LPS 500 ng/ml, 48 h. In a few lines:
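RAW264.7 mouse macrophages pre-incubated 1 h with test compound, then stimulated with LPS 500 ng/ml for 48 h. Media collected and stored at −20 °C. Mouse IL-1α measured by ELISA kit per manufacturer's instructions.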

Series [12] has as its target T1, human CB2 receptors. The series can be described thus: Competition receptor binding vs [3H]CP-55,940, CHO-hCB2 membranes.

The values below come from PMC6487498 (Toxicology and applied pharmacology, 2018).

Turning to `Cc1c(C(=O)NN2CCOCC2)nn(-c2ccc(Cl)cc2Cl)c1-c1ccc(I)cc1` [AM-281], in series [1] (without RID-B, N = 4), the “IL-6 level, ligand alone” value was found to be 1040 ± 119.4 pg/mL. Also, the “TNF-α level, ligand alone” value in [2] (without RID-B, N = 4) is 21.3 ± 0.21 ng/mL. In addition, the “effect of co-incubation with RID-B on TNF-α levels” value (“effect of co-incubation with RID-B” for short) in series [2] is “significantly increases TNF-α levels”. Moreover, the “effect of co-incubation on NO reduction by RID-B” value (from here on “effect … on NO reduction by RID-B”) in series [3] (LPS 500 ng/ml, 48 h) was “did not alter NO levels compared to RID-B administered alone”. The “effect of co-incubation on RID-B cytotoxicity” value in [4] is “attenuated”. In series [5], the “effect on osteoclast development, ligand alone” value (“effect on osteoclast development” below) is given as “significantly reduce osteoclast development” and the “effect of co-incubation on anti-osteoclastogenic effect of RID-B” value (“effect of co-incubation … of RID-B” below) is recorded as “little consequence on the effects of RID-B”.
For `COc1ccc(C(=O)c2c(C)n(CCN3CCOCC3)c3cc(I)ccc23)cc1` [AM-630], the “effect of co-incubation with RID-B” value in [2] is “significantly increases TNF-α levels”. Besides, the “effect … on NO reduction by RID-B” value in series [3] (LPS 500 ng/ml, 48 h) is “did not alter NO levels compared to RID-B administered alone”. Moreover, the number of osteoclasts in series [5] (AM-630 alone (1 μM in Fig. 7), vehicle 339.1 ± 15.6) came to 168.1 ± 15.4 osteoclasts per well.
As to `CCCCCCC(C)(C)c1ccc(C2CC(O)CCC2CCCO)c(O)c1` (stereo not drawn) [CP-55,940, 5-(1,1-dimethylheptyl)-2-[5-hydroxy-2-(3-hydroxypropyl)cyclohexyl]phenol], the Emax (in general, the greatest response seen or fitted, relative to the assay's reference) in series [6] (read-out: G-protein activation Emax) came to 25.4 ± 3%. Moreover, in [2], the “effect of co-incubation with RID-B” value is recorded as “have no effect”. Besides, the “effect of co-incubation on RID-B cytotoxicity” value in [4] is on record as “attenuated”. For the same molecule, in series [5], the “effect on osteoclast development” value is “marginally reduced osteoclast formation” and the “effect of co-incubation … of RID-B” value is reported as “significantly attenuated the anti-osteoclastogenic effects produced by RID-B”.
Consider `CCCn1c(C)c(C(=O)c2cccc3ccccc23)c2ccccc21` [JWH-015], for which the “effect of co-incubation with RID-B” value in [2] is “have no effect”. Besides, in [5], the “effect on osteoclast development” value is given as “significantly reduce osteoclast development” and the “effect of co-incubation … of RID-B” value was “little consequence on the effects of RID-B”.
As to `CCC(=C(c1ccc(OCCN2CCCC2)cc1)c1ccc(OCCN2CCCC2)cc1)c1ccccc1` [RID-B, ridaifen-B], in series [6] (inverse agonism, N = 3), the “G-protein activation Imax (decrease below basal levels)” value is recorded as −31.2 ± 0.37%. In series [7], the “effect on G-protein activity” value is recorded as “no effect on G-protein activity”. Besides, the “reduction of LPS-induced IL-6 increase” value in series [1] (RID-B 1 μM) is given as 45%. The molecule also displayed an IL-6 level in series [1] (RID-B 1 μM, N = 4) of 349.9 ± 34.9 pg/mL. In [2] (RID-B 1 μM), the “effect on TNF-α levels” value is “slight but non-significant increase in TNF-α levels”. Further, in series [8] (10 μM forskolin, inverse agonism, N = 3), the “Imax, increase of adenylyl cyclase activity (elevated cAMP levels)” value amounted to 398 ± 30%. Further, the “decrease in the potency of WIN-55,212-2 to inhibit adenylyl cyclase activity” value in [8] (RID-B 3 μM co-incubation, efficacy unchanged, parallel rightward shift) is 11.2 fold. For the same molecule, in series [8] (read-out: antagonist dissociation constant (Kb), RID-B 3 μM against WIN-55,212-2, N = 3), the Kb – broadly, the affinity of an antagonist, worked out from how it opposes an agonist – worked out at 294 nM. The “effect on intracellular cAMP levels” value in series [9] is “does not alter intracellular cAMP levels”. Also, in series [10], the “displacement of [3H]-CP-55,940 from human CB1 receptors” value is reported as > 50%. This molecule also displayed an IL-1α level in series [11] of 73.1 ± 4.7 pg/mL. The “reduction of IL-1α level” value in series [11] is listed as 52.3%. The “effect on EC50 values of LPS for NO production” value in [3] (RID-B 300 nM, 500 nM, 1 μM) was “did not alter the EC50 values of LPS”. The “reduction of NO production vs cells treated only with LPS” value in [3] (RID-B 1 μM alone, LPS 500 ng/ml, 48 h, N = 10) amounted to 30.1 ± 5.1%. The NO reduction in series [3] (RID-B 1 μM co-incubated with CP-55,940 2 μM, LPS 500 ng/ml, 48 h, N = 10) is 9.3 ± 4.6%. Also, in [3] (RID-B 1 μM co-incubated with JWH-015 5 μM, LPS 500 ng/ml, 48 h, N = 4), the “NO levels reduced to” value is 51.1 ± 6.4%. The “Emax of LPS-induced NO production” value was 19.4 ± 3.8 µM in [3] (co-incubation with RID-B 300 nM, 48 h, N = 3); 22.0 ± 9.9 µM in series [3] (co-incubation with RID-B 500 nM, 48 h, N = 3); 18.2 ± 4.7 µM in series [3] (co-incubation with RID-B 1 μM, 48 h, N = 4). The “decrease of cell viability” value in series [4] (RID-B 10 μM alone, 4 h exposure to LPS, N = 4) amounted to 34.0 ± 5.4%. Moreover, the “effect on cell viability” value in [4] (RID-B 1 or 3 μM, forty-eight hour exposure to LPS 500 ng/ml) is on record as “no effect on cell viability”. Further, the number of osteoclasts in series [5] (RID-B 300 nM alone, vehicle 339.1 ± 15.6) is recorded as 174.4 ± 19.2 osteoclasts per well; in series [5] (RID-B 300 nM co-incubated with AM-630), 94.6 ± 15.6 osteoclasts per well. For the same molecule, the “maximal decrease in the number of osteoclasts” value in series [5] (RID-B 300 nM, M-CSF and RANKL, 4 days, drugs on days 2 and 3) is 48.6%. Also, in series [12] (RID-B 1 μM, radioligand 0.2 nM, initial binding screen, data not shown), the “displacement of [3H]-CP-55,940 from human CB2 receptors” value was > 50%. Besides, in series [12] (ratio of Ki values), the “selectivity (affinity) for CB2 over CB1 receptors” value is given as 17 fold.
Take SR-144528 [reference compound]: the “effect … on NO reduction by RID-B” value in [3] (LPS 500 ng/ml, 48 h) is recorded as “did not alter NO levels compared to RID-B administered alone”.
